High-throughput results: PubChem BioAssay, The Scripps Research Institute Molecular Screening Center
Hits are enriched below; roughly 0.74% of the tested compounds scored in any of these assays.
DDE Tn6 FP inh – inhibitors of Tn6 peptide binding to fibrin DD(E), primary screen, biochemical, fluorescence polarization, human fibrin, Tn6 probe; hit rate 0.21% among 370,000; AID 720509, 2013; inhibition, % at 8.3 µM; Fibrin DD(E) TRITC-Tn6 fluorescence polarization displacement;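 active means inhibition above a per-campaign cutoff: mean of compounds within control limits plus 3 SD, cut at about 15% in these data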
Target sequence (P02675 whole entry, looked up): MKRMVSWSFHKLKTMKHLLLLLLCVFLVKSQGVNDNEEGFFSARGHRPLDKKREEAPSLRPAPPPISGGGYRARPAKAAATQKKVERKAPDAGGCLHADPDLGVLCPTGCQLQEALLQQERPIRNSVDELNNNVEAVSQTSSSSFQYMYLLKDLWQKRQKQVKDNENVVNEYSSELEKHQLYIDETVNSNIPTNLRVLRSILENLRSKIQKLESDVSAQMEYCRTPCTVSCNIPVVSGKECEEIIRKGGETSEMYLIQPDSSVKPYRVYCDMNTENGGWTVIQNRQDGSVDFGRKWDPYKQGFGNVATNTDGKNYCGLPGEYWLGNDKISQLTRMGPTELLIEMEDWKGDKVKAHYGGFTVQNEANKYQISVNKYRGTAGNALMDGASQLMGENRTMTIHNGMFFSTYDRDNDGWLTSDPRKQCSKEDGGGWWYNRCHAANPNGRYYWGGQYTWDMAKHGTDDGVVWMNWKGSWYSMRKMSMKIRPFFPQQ
ARFGAP1 inh – inhibitors of rat ARFGAP1 GAP activity, primary screen, biochemical, fluorescence polarization, GDP tracer; hit rate 0.26% among 360,000; Arfgap1-stimulated ARF1 GTP hydrolysis, GDP FP detection; inhibition, % at 16.5 µM; ADP-ribosylation factor GTPase-activating protein 1 (Rattus norvegicus), Q62848;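 active means inhibition above a per-plate limit, mean inhibition of low control wells plus 3 SD, cut at about 25% in these data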
Target sequence (Q62848 1-136 limits assumed): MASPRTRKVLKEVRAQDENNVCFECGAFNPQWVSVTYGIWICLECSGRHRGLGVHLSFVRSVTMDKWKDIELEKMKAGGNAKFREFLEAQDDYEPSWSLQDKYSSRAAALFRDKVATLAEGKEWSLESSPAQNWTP
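Material: rat Arfgap1 GAP domain (His6, aa 1-136), purified enzyme. Also added: human ARF1(Δ1-17)-GTP substrate. Compound dosing: 16.5 µM single point, 1.26% DMSO. Timing: enzyme reaction 120 min at 25 °C after 20 min preincubation. Signal: GDP detection by fluorescence polarization. Read-out basis: percent inhibition of GAP-stimulated GDP formation, scaled between DMSO and no-Arfgap1 medians.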
Tn7 DDE FP – inhibitors of Tn7 peptide binding to fibrin DD(E), primary screen, biochemical, fluorescence polarization, human fibrin, Tn7 probe. inhibition, % at 8.3 µM. Fibrinogen beta chain (Homo sapiens), P02675. hit rate 0.13% among 370,000. FP displacement of FITC-Tn7 peptide from fibrin DD(E); 0% = median of compound wells per plate;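 active means inhibition above the mean of compounds falling within the control limits plus 3 SD of them, cut at about 14% in these data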
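assay system = human clot-derived fibrin DD(E) complex | quantity = Fibrin-DD(E) at 2 µM final | timing = 10 min preincubation, 3 h with tracer, room temperature | signal = fluorescence polarization | measure = percent inhibition | benchmarks = high control wells with 10 µM unlabelled Aha-Tn7 peptide (full inhibition) | replicates = singlicate testing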
ASAP1 GAP inh – inhibitors of human ASAP1 ArfGAP activity, primary screen, biochemical, fluorescence polarization; ASAP1-stimulated ARF1 GTP hydrolysis, GDP FP detection; inhibition, % at 16.5 µM; hit rate 0.19% among 360,000; in the data active means inhibition above about 25%
ASAP1 inh confirm – ASAP1 GAP activity inhibitors, confirmation, biochemical, fluorescence polarization, human, triplicate; shares compounds with ASAP1 GAP inh; ASAP1-stimulated Arf1 GTPase, GDP fluorescence polarization; inhibition, % at 16.5 µM; hit rate 37% among 620; AID 624431, 2012;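 active means mean inhibition over triplicates exceeds the hit threshold derived for the earlier primary screening run, cut at about 25% in these data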
Each line names hits and unclear results; the compound was inactive in the other large screens (follow-up assays come after a bar, where shown).

COc1cccc(-c2cnc3c(NC=O)cc(-c4ccccc4)cn23)c1	none
CCc1ccccc1Nc1ccc(C(=O)O)cc1N	none
COc1cccc(OC[C@@H](O)CN2CCC(C(O)(c3ccccc3)c3ccccc3)CC2)c1	none (no result: ARFGAP1 inh, ASAP1 GAP inh)
CCOC(=O)c1sc(N/N=C/c2cccc(C)c2)nc1C	none
COc1cc(/C=C/C(=O)Nc2cc(C(F)(F)F)ccc2Cl)cc(OC)c1OC	ASAP1 GAP inh 25.0 | ASAP1 inh confirm inactive
COc1ccc(C(=O)Nc2ccc(Cl)cc2C(=O)NCc2ccco2)cc1	ASAP1 GAP inh 27.2 | ASAP1 inh confirm inactive
CCC[C@H]1[C@@H](OC(=O)NCc2ccc(Cl)c(Cl)c2)CC[C@@]23CCCN2C(=O)CCC[C@@H]13	none (no result: ARFGAP1 inh, ASAP1 GAP inh)
CC1CCN(C(=O)c2[nH]cnc2C(=O)N[C@@H](C)C(=O)OCc2ccccc2)CC1	ASAP1 GAP inh 24.9 | ASAP1 inh confirm inactive
COC(=O)C1CN(Cc2ccccc2)CCS(=O)(=O)N1Cc1ccc(C)cc1 (stereo unspecified)	none (no result: ARFGAP1 inh, ASAP1 GAP inh)
COc1ccc(CCC(=O)Nc2sccc2C#N)cc1	none
Cc1occc1-c1nnc(SCC(=O)NCc2cccs2)n1-c1ccc(F)cc1	ASAP1 GAP inh 26.3 | ASAP1 inh confirm inactive
CCC(C)(C)NC(=O)C(c1ccc(OC)cc1)N(C(=O)CCC(=O)Nc1cc(C)on1)c1ccccc1OC (stereo unspecified)	ASAP1 GAP inh 27 | ASAP1 inh confirm inactive
CNC(=O)N(O)C1N(C)C(=O)N(Cc2ccccc2)C1(C)C (stereo unspecified)	none
CC(C)CN1CN2Cc3ccccc3C2CS1(=O)=O (stereo unspecified)	none (no result: ARFGAP1 inh, ASAP1 GAP inh)
Cc1cccc(NC(=O)CSc2cc(C(=O)c3nccn3C)c3ccccc3n2)c1	none
OCCCNc1cc(-c2ccnc(Nc3cccc(Cl)c3)n2)ccn1	ASAP1 GAP inh 27 | ASAP1 inh confirm inactive
CC1CN(S(=O)(=O)c2ccc(NC(=O)c3cc(-c4ccccc4O)n[nH]3)cc2)CC(C)O1 (stereo unspecified)	ASAP1 GAP inh 25.9 | ASAP1 inh confirm inactive
CC(=O)Nc1ccc(/C=C/COC(C)=O)cc1C	none (no result: ARFGAP1 inh, ASAP1 GAP inh)
Nc1ccc(N2CCCCC2)c2nonc12	ASAP1 GAP inh 25 | ASAP1 inh confirm inactive
Cc1cc(C)n(/N=C/c2ccco2)c(=O)c1C#N	ASAP1 GAP inh 24.9 | ASAP1 inh confirm inactive
O=C(Cn1c(=O)c2cccn2c2cccnc21)NCCCN1CCN(c2ccccc2)CC1	none (no result: ARFGAP1 inh, ASAP1 GAP inh)
O=C(N/N=C/c1c(O)ccc2ccccc12)c1cccc(C(F)(F)F)c1	ASAP1 GAP inh 27 | ASAP1 inh confirm inactive
NS(=O)(=O)c1ccc(CCNc2nc3c(-c4cccc(F)c4)nnn3c3ccccc23)cc1	ASAP1 GAP inh 55.4 | ASAP1 inh confirm 87.6
CCn1nc(NC(=O)c2ccncc2)c2cc3ccc(C)cc3nc21	ASAP1 GAP inh 24.7 | ASAP1 inh confirm inactive
COc1ccccc1NS(=O)(=O)c1ccc(C)c(C(=O)Nc2cc(C)on2)c1	ASAP1 GAP inh 26.0 | ASAP1 inh confirm inactive
CC1CCCCN1C(=O)COC(=O)c1cc([N+](=O)[O-])ccc1N1CCOCC1 (stereo unspecified)	ASAP1 GAP inh 29 | ASAP1 inh confirm inactive
CC(C)CNC(=O)OCc1cn(Cc2cc(F)ccc2F)nn1	none (no result: ARFGAP1 inh, ASAP1 GAP inh)
c1ccc(Cn2ccc3ccc(-c4ccc5ccn(Cc6cccc(Oc7ccccc7)c6)c5c4)cc32)cc1	none (no result: ARFGAP1 inh, ASAP1 GAP inh)
CC(O)C(=O)N/N=C/c1cccc2ccccc12 (stereo unspecified)	none
CN(C(=O)COC(=O)c1cc([N+](=O)[O-])ccc1N1CCOCC1)C1CCCCC1	none
S=C(NCc1ccncc1)Nc1ccc(Cl)c(Cl)c1	none
O=C(OCc1cn(Cc2ccccc2)nn1)N1CCCC1	none (no result: ARFGAP1 inh, ASAP1 GAP inh)
CCCCOC(=O)Cn1c(-c2ccccc2)nc2ccccc2c1=O	none
COc1cccc(-c2cnc3c(NC=O)cc(-c4ccc(N5CCN(C)CC5)cc4)cn23)c1	ASAP1 GAP inh 36.1 | ASAP1 inh confirm 75.6
COC(=O)c1ccc(COC(=O)C(NC(=O)Cc2ccccc2)C(C)C)cc1 (stereo unspecified)	none
N#C/C(=C\c1ccc([N+](=O)[O-])o1)c1nc2ccccc2[nH]1	ASAP1 GAP inh 29.2 | ASAP1 inh confirm inactive
COc1ccc(-n2c(SCC(=O)Nc3ccc(NC(C)=O)cc3)nc3ccccc3c2=O)cc1	ASAP1 GAP inh 27.3 | ASAP1 inh confirm inactive
CC(Cc1cccs1)NC(=S)Nc1ccc(Cl)cc1 (stereo unspecified)	ASAP1 GAP inh 28.6 | ASAP1 inh confirm inactive
COc1ccc(Br)cc1C(=O)Nc1ccc(N2CCCC2)cc1	ARFGAP1 inh 46.2, ASAP1 GAP inh 31.9 | ASAP1 inh confirm 49.1
Cn1c(=O)c2c(nc(NCc3ccccc3)n2C)n(C)c1=O	none
Cc1cccc(/C=N/NC(=O)C(C)Nc2cccc3ccccc23)n1 (stereo unspecified)	ASAP1 GAP inh 29.0 | ASAP1 inh confirm inactive
CC(Cc1cccs1)NC(=S)Nc1ccc(Cl)c(Cl)c1 (stereo unspecified)	none
C[C@H](CCC(=O)OCc1cn(CC(=O)c2ccc(O)cc2)nn1)C1CC[C@H]2[C@@H]3CC[C@@H]4C[C@H](O)CC[C@]4(C)[C@H]3C[C@H](O)[C@]12C (stereo partly specified)	ASAP1 GAP inh 28.9 | ASAP1 inh confirm inactive
CCOC(=O)Cn1c(-c2ccccc2)nc2ccccc2c1=O	ASAP1 GAP inh 25.6 | ASAP1 inh confirm inactive
O=C(N[C@@H]1C[C@@H]2O[C@@H](CO)CC[C@@H]2O[C@@H]1CCc1ccc(-c2ccccc2)cc1)c1cnccn1	none (no result: ARFGAP1 inh, ASAP1 GAP inh)
CCN(CC)c1nc(N)c2c(N)nc(OC)cc2c1C#N	ASAP1 GAP inh 34.4 | ASAP1 inh confirm inactive
COc1ccc(Cn2cc(CN3[C@@H](CC(C)C)COc4ccc(Cl)cc4S3(=O)=O)nn2)cc1	none (no result: ARFGAP1 inh, ASAP1 GAP inh)
CCc1ccc(S(=O)(=O)Nc2cc(SCC(=O)O)c(O)c3ccccc23)cc1	none
COC(=O)c1ccccc1NC1=C/C(=N\S(=O)(=O)c2cccs2)c2ccccc2C1=O	ASAP1 GAP inh 35 | ASAP1 inh confirm inactive
